In ChEMBL document CHEMBL1795259, “Thymol, benzofuranoid, and phenylpropanoid derivatives: anti-inflammatory constituents from Eupatorium cannabinum” (J Nat Prod, 2011):

How the values were obtained:
Conditions in all cases: Neutrophil
[1] = Antiinflammatory activity in human neutrophils assessed as inhibition of fMLP/cytochalasin B-induced elastase release using MeO-Suc-Ala-Ala-Pro-Val-p-nitroanilide as elastase substrate at 10 ug/mL after 5 mins; type: functional
In short: (§1)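 Neutrophils isolated from venous blood of healthy adult volunteers (20-28 y) by dextran sedimentation, Ficoll-Hypaque centrifugation and hypotonic erythrocyte lysis, >98% viable, kept in Ca2+-free HBSS pH 7.4 at 4 °C. Cells (6 × 10^5/mL) given 100 μM substrate, equilibrated 2 min at 37 °C, compound 5 min, then fMLP 100 nM/CB 0.5 μg/mL; A405 monitored continuously. Mean ± SEM, n = 3-4.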

[2] = Antiinflammatory activity in human neutrophils assessed as inhibition of fMLP/cytochalasin B-induced superoxide anion production at 10 ug/mL after 5 mins by spectrophotometer analysis; type: functional
In short: (§2)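 Donor neutrophils (6 × 10^5/mL) prepared as for elastase, with 0.5 mg/mL ferricytochrome c and 1 mM Ca2+. Equilibrated 2 min at 37 °C, compound or DMSO 5 min, CB 1 μg/mL 3 min, then fMLP 100 nM 10 min. A550 monitored continuously with stirring. SOD (100 U/mL)-inhibitable reduction, ε = 21.1/mM/10 mm. Mean ± SEM, n = 3-4.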

[3] = Antiinflammatory activity in human neutrophils assessed as inhibition of fMLP/cytochalasin B-induced elastase release using MeO-Suc-Ala-Ala-Pro-Val-p-nitroanilide as elastase substrate after 5 mins; type: functional, cell-based; in short: as §1
[4] = Antiinflammatory activity in human neutrophils assessed as inhibition of fMLP/cytochalasin B-induced superoxide anion production after 5 mins by spectrophotometer analysis; type: functional, cell-based; in short: as §2

## C=C(COC(=O)/C(C)=C\C)c1ccc(C)cc1O
[1]
  inhibition at 10 µg/mL: 23%
[2]
  inhibition at 10 µg/mL: 20.3%

## C=C(COC(=O)CC(C)C)c1ccc(C)cc1O
[3]
  IC50: 18.3 µM
[2]
  inhibition at 10 µg/mL: 39.6%

## Cc1ccc2c(c1)OC(C)(O)C2=O (stereo not drawn)
[1]
  inhibition at 10 µg/mL: 17.3%
[2]
  inhibition at 10 µg/mL: 0.02%

## CC(=O)C(=O)c1ccc(C)cc1O
[1]
  inhibition at 10 µg/mL: 37.3%
[2]
  inhibition at 10 µg/mL: 10.1%

## C/C=C(\C)C(=O)Oc1cc(C)ccc1C1(COC(C)=O)CO1 (stereo not drawn)
[3]
  IC50: 25.8 µM
[4]
  IC50: 8.32 µM

## C=C(COC(C)=O)c1ccc(C)cc1OC(=O)/C(C)=C/C
[1]
  inhibition at 10 µg/mL: 36.6%
[4]
  IC50: 8.5 µM

## C/C=C(\C)C(=O)Oc1cc(C)ccc1C(C)COC(C)=O (stereo not drawn)
[1]
  inhibition at 10 µg/mL: 21.6%
[4]
  IC50: 18.4 µM

## C=C(CO)c1ccc(C)cc1O
[1]
  inhibition at 10 µg/mL: 1.86%
[2]
  inhibition at 10 µg/mL: 2.67%

## C=C(COC(=O)C(C)C)c1ccc(C)cc1O
[3]
  IC50: 16.1 µM
[2]
  inhibition at 10 µg/mL: 32.7%

## COC(C)(COC(=O)C(C)C)c1ccc(C)cc1O (stereo not drawn)
[1]
  inhibition at 10 µg/mL: 30%
[4]
  IC50: 8.19 µM

## C/C=C(/C)C(=O)OCC(C)(OC)c1ccc(C)cc1O (stereo not drawn)
[1]
  inhibition at 10 µg/mL: 13.6%
[2]
  inhibition at 10 µg/mL: 14.7%

## C/C=C(/C)C(=O)OCC(O)(COC(C)=O)c1ccc(C)cc1O (stereo not drawn)
[3]
  IC50: 6.27 µM
[4]
  IC50: 13.1 µM

## Cc1ccc2c(c1)OC1OC3(CCC21O)c1ccc(C)cc1OC3O (stereo not drawn)
[1]
  inhibition at 10 µg/mL: 13%
[2]
  inhibition at 10 µg/mL: 4.37%

## CC(=O)c1ccc(CO)cc1O
[3]
  IC50: 6.38 µM
[4]
  IC50: 8.13 µM

## C/C=C(/C)C(=O)O[C@@H]1Oc2cc(C)ccc2[C@@]1(C)O (relative stereo) [EUPATOBENZOFURAN]
[3]
  IC50: 11.3 µM
[2]
  inhibition at 10 µg/mL: 37.1%

## O=c1ccc2ccccc2o1 [COUMARIN]
[1]
  inhibition at 10 µg/mL: 23.8%
[2]
  inhibition at 10 µg/mL: 8.5%

## C=C(C)c1cc2cc(C(C)=O)c(O)cc2o1 [EUPARIN]
[1]
  inhibition at 10 µg/mL: 12.6%
[2]
  inhibition at 10 µg/mL: 13.7%

## O=c1cc(N2CCOCC2)oc2c(-c3ccccc3)cccc12 [LY-294002]
[3]
  IC50: 1.98 µM
[4]
  IC50: 1.09 µM

## C=C1CC[C@]2(C)CC[C@]3(C)[C@H](CC[C@@H]4[C@@]5(C)CC[C@H](OC(C)=O)C(C)(C)[C@@H]5CC[C@]43C)[C@H]2[C@@H]1C [TARAXASTEROL ACETATE]
[1]
  inhibition at 10 µg/mL: 4.73%
[2]
  inhibition at 10 µg/mL: 0.68%
